This passage reports IC50 and CC50 results from ChEMBL document CHEMBL1125737, “Synthesis and anti-HIV activities of low molecular weight aurintricarboxylic acid fragments and related compounds” (J Med Chem, 1991).

Converted amounts (≈) assume the structure as drawn.

In data set [1] the test system is HuT78. Briefly: Inhibitory concentration that reduced the number of gaint cells by 50% between HIV-1 infected HUT-78 cells and uninfected MOLT-4 cells. It counts as functional, cell-based. To be noted: Homo sapiens. A digest of the protocol: (§1)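 MOLT-4 cells were cocultured with an equal number of HUT-78/HTLV-IIIB or HUT-78/LAV-2ROD cells at various compound concentrations for 24 h. Giant cells were counted microscopically and analysed by laser flow cytometry. The value is the concentration reducing giant cell number by 50%, as the mean of at least three experiments.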

Data set [2] in a line: 50% cytotoxic concentrations for mock-infected MT-4 cells. It counts as cell-based, MT4. To be noted: human. Put shortly:
(§2)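 Mock-infected MT-4 cells were exposed to the compounds. Viability was read by a tetrazolium (MTT) colorimetric method in 96-well microtrays. The value is the concentration that is 50% cytotoxic, given as the mean of at least three experiments.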

For data set [3], the system named is Human immunodeficiency virus 2. Put plainly: Inhibitory concentration for cytopathicity of HIV-2 (LAV-2ROD) in MT-4 cells. To be noted: Human immunodeficiency virus 2, MT4. It counts as functional, organism-based. (Protection from cytopathic effect is a common read-out in antiviral testing.)
Data set [4] relates to Human immunodeficiency virus 1. Put plainly: Inhibitory concentration for cytopathicity of HIV-1 (HTLV-IIIB) in MT-4 cells. It counts as functional, organism-based. To be noted: Human immunodeficiency virus 1, MT4.
The test system of data set [5] is HuT78. Briefly: Inhibitory concentration that reduced the number of gaint cells by 50% between HIV-2 infected HUT-78 cells and uninfected MOLT-4 cells. It counts as functional, cell-based. Conditions: Homo sapiens. A digest of the protocol:
as §1

The subject of data set [6] is Human immunodeficiency virus 1. Put plainly: Inhibitory concentration for cytopathicity of HIV-1 (HTLV-IIIB) in CEM cells. It counts as functional, organism-based. Conditions: Human immunodeficiency virus 1, CCRF-CEM. A digest of the protocol:
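HIV-1 (HTLV-IIIB)-infected CEM cells were treated with the compounds. Cell viability was determined by a tetrazolium (XTT) assay. The 50% inhibitory concentration for cytopathicity is the mean of at least three experiments.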

A short description of data set [7]: 50% cytotoxic concentrations for mock-infected MT-4 cells. It counts as cell-based, MT4. To be noted: human. Put shortly: as §2
Data set [8] concerns HuT78. Put plainly: Inhibitory concentration that reduced the number of gaint cells by 50% between HIV-1 infected HUT-78 cells and uninfected MOLT-4 cells. It counts as functional, cell-based. Conditions: Homo sapiens. A digest of the protocol:
as §1

The test system of data set [9] is HuT78. Briefly: Inhibitory concentration that reduced the number of gaint cells by 50% between HIV-2 infected HUT-78 cells and uninfected MOLT-4 cells. To be noted: Homo sapiens. It counts as functional, cell-based. Put shortly: as §1

One may read the IC50 as the concentration that gives 50% inhibition. Usually CC50 stands for the concentration at which the toxic effect on the cells reaches its halfway point. Lower therefore signals harm at low concentration. In the case of `O=C(O)c1cc(C(c2ccc(O)c(C(=O)O)c2)c2ccc(O)c(C(=O)O)c2)ccc1O`, the IC50 in the data set with HuT78 [1] is > 100 µg/mL; in data set [3], 13 µg/mL (≈ 30.6 µM); in data set [4], > 100 µg/mL; with HuT78 [5] it was 15 µg/mL (≈ 35.3 µM); in data set [6], 32.5 µg/mL (≈ 76.6 µM). In [2], this compound came in with a CC50 of 256 µg/mL (≈ 603 µM).

As to `Cc1cc(Cc2cc(C)c(O)c(C(=O)O)c2)cc(C(=O)O)c1O`, the CC50 in data set [2] was > 100 µg/mL. Moreover, the IC50 in [3] was > 100 µg/mL; in data set [4], > 100 µg/mL; in data set [6], 55.5 µg/mL (≈ 175 µM).

On to `Cc1cc(C(c2cc(C)c(O)c(C(=O)O)c2)c2cc(C)c(O)c(C(=O)O)c2)cc(C(=O)O)c1O`, for which the IC50 in the data set on HuT78 [1] is > 20 µg/mL; in data set [3] it was 67 µg/mL (≈ 144 µM); in data set [4], 80 µg/mL (≈ 172 µM); in the data set on HuT78 [5], > 20 µg/mL; in [6] it was > 186 µg/mL. In [2], this compound returned a CC50 of 82 µg/mL (≈ 176 µM).

As for `O=C(O)c1cc(Cc2cc(Br)c(O)c(C(=O)O)c2)cc(Br)c1O`, the CC50 in data set [7] is > 100 µg/mL. Besides, the IC50 in data set [3] and in [4] was > 100 µg/mL each time.

With `COC(=O)c1cc(C(c2ccc(O)c(C(=O)OC)c2)c2ccc(O)c(C(=O)OC)c2)ccc1O`, the IC50 in the data set with HuT78 [1] was > 100 µg/mL; in data set [3], > 100 µg/mL; in [4], > 100 µg/mL; in the data set with HuT78 [5], > 100 µg/mL; in data set [6], > 78 µg/mL. Further, in [2], the CC50 turned out to be 52 µg/mL (≈ 111 µM).

Consider `O=C(O)c1cc(Cc2cc(C(=O)O)c(O)c3ccccc23)c2ccccc2c1O`, for which, in [7], the half-maximal cytotoxic concentration (CC50) came to 73 µg/mL (≈ 188 µM). Also, the IC50 with HuT78 [8] was > 20 µg/mL; in the data set on HuT78 [9], > 20 µg/mL; in [3] it was 79 µg/mL (≈ 203 µM); in data set [4], 75 µg/mL (≈ 193 µM); in data set [6] it was 20 µg/mL (≈ 51.5 µM).

For the compound `O=C(O)c1cccc(Cc2cccc(C(=O)O)c2O)c1O`, in [7], the 50% cytotoxic concentration (CC50) is > 100 µg/mL. Also, the figures for the IC50 in data set [3], in data set [4] and in data set [6] were > 100 µg/mL, > 100 µg/mL and > 125 µg/mL, respectively.

As for `O=C(O)c1cc(Cc2ccc(O)c(C(=O)O)c2)ccc1O`, in data set [7], the CC50 is > 100 µg/mL. Also, the IC50 in data set [3] is > 100 µg/mL; in [4], > 100 µg/mL; in data set [6], > 276 µg/mL.

As to `O=C(O)c1cc(Cc2cc(Cl)c(O)c(C(=O)O)c2)cc(Cl)c1O`, in [7], the CC50 is > 100 µg/mL. Also, the IC50 is > 100 µg/mL in [3], > 100 µg/mL in data set [4] and 117 µg/mL (≈ 328 µM) in [6].

Regarding `Cc1cc(C(O)(c2cc(C)c(O)c(C(=O)O)c2)c2cc(C)c(O)c(C(=O)O)c2)cc(C(=O)O)c1O`, the CC50 in [2] is > 100 µg/mL. Moreover, the IC50 in data set [3] is > 100 µg/mL; in data set [4], > 100 µg/mL; in data set [6], > 205 µg/mL.

Regarding `COC(=O)c1cc(C(c2cc(C)c(O)c(C(=O)OC)c2)c2cc(C)c(O)c(C(=O)OC)c2)cc(C)c1O`, the CC50 in data set [2] was > 100 µg/mL. Also, the IC50 in data set [3] and in data set [4] was > 100 µg/mL throughout.

In the case of `O=C(O)c1cc(Br)cc(Cc2cc(Br)cc(C(=O)O)c2O)c1O`, the CC50 in [7] was > 100 µg/mL. Also, the IC50 in data set [3] is > 100 µg/mL; in [4], > 100 µg/mL; in data set [6], 72.1 µg/mL (≈ 162 µM).

Turning to `O=S(=O)([O-])c1cc(Cl)cc(Cc2cc(Cl)cc(S(=O)(=O)[O-])c2O)c1O.[Na+].[Na+]`, the IC50 was > 100 µg/mL with HuT78 [1]; > 100 µg/mL in [3]; > 100 µg/mL in data set [4]; > 100 µg/mL with HuT78 [5]; 123 µg/mL in data set [6]. The CC50 in data set [2] is > 100 µg/mL.

Consider `COC(=O)c1cc(C(O)(c2ccc(O)c(C(=O)OC)c2)c2ccc(O)c(C(=O)OC)c2)ccc1O`, for which the IC50 in the data set with HuT78 [1] is > 100 µg/mL; in data set [3] it was > 100 µg/mL; in data set [4] it was > 100 µg/mL; in the data set on HuT78 [5] it was > 100 µg/mL; in data set [6], > 78 µg/mL. Also, the CC50 in [2] turned out to be 66 µg/mL (≈ 137 µM).

In the case of `O=C(O)c1cc(C(O)(c2ccc(O)c(C(=O)O)c2)c2ccc(O)c(C(=O)O)c2)ccc1O`, the IC50 with HuT78 [1] was > 100 µg/mL; in data set [3] it was 15 µg/mL (≈ 34.1 µM); in data set [4], > 100 µg/mL; with HuT78 [5], 15 µg/mL (≈ 34.1 µM); in data set [6], 50.4 µg/mL (≈ 114 µM). This compound displayed a CC50 in [2] of 248 µg/mL (≈ 563 µM).

`O=C(O)C1=CC(=C(c2ccc(O)c(C(=O)O)c2)c2ccc(O)c(C(=O)O)c2)C=CC1=O` [AURINTRICARBOXYLIC ACID] returned a CC50 in data set [2] of 280 µg/mL (≈ 663 µM). In addition, the IC50 in data set [3] was determined as 0.85 µg/mL (≈ 2.01 µM); in [4], 1.1 µg/mL (≈ 2.6 µM); in the data set with HuT78 [5], 4 µg/mL (≈ 9.47 µM); in data set [6], 2.1 µg/mL (≈ 4.97 µM).

`CC1=C/C(=C(/c2cc(C)c(O)c(C(=O)[O-])c2)c2c(Cl)ccc(S(=O)(=O)[O-])c2Cl)C=C(C(=O)[O-])C1=O.[Na+].[Na+].[Na+]` [CHROME AZUROL S] gave a half-maximal inhibitory concentration (IC50) in data set [6] of 50.2 µg/mL.
